Measurements reported in ChEMBL document CHEMBL1795269, “Novel (E)-5-styryl-2,2'-bithiophene derivatives as ligands for β-amyloid plaques” (Eur J Med Chem, 2011).

How the values were obtained:
Stomach [1] = test: Biodistribution in Kunming mouse stomach assessed per organ at 1 uCi, iv after 60 mins by gamma counting; format: ADME, organism-based; details: in vivo, 1 h
Kidney [2] = test: Biodistribution in Kunming mouse kidney at 1 uCi, iv after 2 mins by gamma counting; format: ADME, organism-based; details: in vivo
In short: (§1)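 Female normal KunMing mice, about 20 g. [125I]-labelled tracer (1 μCi) in 100 μL saline injected into the tail vein. Mice killed at set times after injection; organs removed, weighed and counted in a gamma counter. %ID/g of wet tissue calculated against diluted aliquots of the injected dose.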

Blood [3] = test: Biodistribution in Kunming mouse blood at 1 uCi, iv after 30 mins by gamma counting; format: ADME, organism-based; details: in vivo, 0.5 h; in short: as §1
Muscle tissue [4] = test: Biodistribution in Kunming mouse muscle at 1 uCi, iv after 15 mins by gamma counting; format: ADME, organism-based; details: in vivo, 0.25 h; in short: as §1
Kidney [5] = test: Biodistribution in Kunming mouse kidney at 1 uCi, iv after 120 mins by gamma counting; format: ADME, organism-based; details: in vivo, 2 h; in short: as §1
Heart [6] = test: Biodistribution in Kunming mouse heart at 1 uCi, iv after 15 mins by gamma counting; format: ADME, organism-based; details: in vivo, 0.25 h; in short: as §1
Brain [7] = test: Biodistribution in Kunming mouse brain at 1 uCi, iv after 60 mins by gamma counting; format: ADME, organism-based; details: in vivo, 1 h; in short: as §1
Blood [8] = test: Biodistribution in Kunming mouse blood at 1 uCi, iv after 60 mins by gamma counting; format: ADME, organism-based; details: in vivo, 1 h; in short: as §1
Lung [9] = test: Biodistribution in Kunming mouse lung at 1 uCi, iv after 2 mins by gamma counting; format: ADME, organism-based; details: in vivo; in short: as §1
Spleen [10] = test: Biodistribution in Kunming mouse spleen at 1 uCi, iv after 60 mins by gamma counting; format: ADME, organism-based; details: in vivo, 1 h; in short: as §1
Brain [11] = test: Biodistribution in Kunming mouse brain at 1 uCi, iv after 120 mins by gamma counting; format: ADME, organism-based; details: in vivo, 2 h; in short: as §1
Heart [12] = test: Biodistribution in Kunming mouse heart at 1 uCi, iv after 120 mins by gamma counting; format: ADME, organism-based; details: in vivo, 2 h; in short: as §1
Blood [13] = test: Biodistribution in Kunming mouse blood at 1 uCi, iv after 15 mins by gamma counting; format: ADME, organism-based; details: in vivo, 0.25 h; in short: as §1
Liver [14] = test: Biodistribution in Kunming mouse liver at 1 uCi, iv after 2 mins by gamma counting; format: ADME, organism-based; details: in vivo; in short: as §1
Spleen [15] = test: Biodistribution in Kunming mouse spleen at 1 uCi, iv after 120 mins by gamma counting; format: ADME, organism-based; details: in vivo, 2 h; in short: as §1
Liver [16] = test: Biodistribution in Kunming mouse liver at 1 uCi, iv after 15 mins by gamma counting; format: ADME, organism-based; details: in vivo, 0.25 h; in short: as §1
Liver [17] = test: Biodistribution in Kunming mouse liver at 1 uCi, iv after 30 mins by gamma counting; format: ADME, organism-based; details: in vivo, 0.5 h; in short: as §1
Heart [18] = test: Biodistribution in Kunming mouse heart at 1 uCi, iv after 30 mins by gamma counting; format: ADME, organism-based; details: in vivo, 0.5 h; in short: as §1
Muscle tissue [19] = test: Biodistribution in Kunming mouse muscle at 1 uCi, iv after 60 mins by gamma counting; format: ADME, organism-based; details: in vivo, 1 h; in short: as §1
Blood [20] = test: Biodistribution in Kunming mouse blood at 1 uCi, iv after 120 mins by gamma counting; format: ADME, organism-based; details: in vivo, 2 h; in short: as §1
Brain [21] = test: Biodistribution in Kunming mouse brain at 1 uCi, iv after 2 mins by gamma counting; format: ADME, organism-based; details: in vivo; in short: as §1
Stomach [22] = test: Biodistribution in Kunming mouse stomach assessed per organ at 1 uCi, iv after 120 mins by gamma counting; format: ADME, organism-based; details: in vivo, 2 h; in short: as §1
Heart [23] = test: Biodistribution in Kunming mouse heart at 1 uCi, iv after 2 mins by gamma counting; format: ADME, organism-based; details: in vivo; in short: as §1
Liver [24] = test: Biodistribution in Kunming mouse liver at 1 uCi, iv after 120 mins by gamma counting; format: ADME, organism-based; details: in vivo, 2 h; in short: as §1
Kidney [25] = test: Biodistribution in Kunming mouse kidney at 1 uCi, iv after 30 mins by gamma counting; format: ADME, organism-based; details: in vivo, 0.5 h; in short: as §1
Brain [26] = test: Biodistribution in Kunming mouse brain at 1 uCi, iv after 30 mins by gamma counting; format: ADME, organism-based; details: in vivo, 0.5 h; in short: as §1
Stomach [27] = test: Biodistribution in Kunming mouse stomach assessed per organ at 1 uCi, iv after 15 mins by gamma counting; format: ADME, organism-based; details: in vivo, 0.25 h; in short: as §1
Muscle tissue [28] = test: Biodistribution in Kunming mouse muscle at 1 uCi, iv after 30 mins by gamma counting; format: ADME, organism-based; details: in vivo, 0.5 h; in short: as §1
Muscle tissue [29] = test: Biodistribution in Kunming mouse muscle at 1 uCi, iv after 2 mins by gamma counting; format: ADME, organism-based; details: in vivo; in short: as §1
Kidney [30] = test: Biodistribution in Kunming mouse kidney at 1 uCi, iv after 60 mins by gamma counting; format: ADME, organism-based; details: in vivo, 1 h; in short: as §1
Lung [31] = test: Biodistribution in Kunming mouse lung at 1 uCi, iv after 60 mins by gamma counting; format: ADME, organism-based; details: in vivo, 1 h; in short: as §1
Brain [32] = test: Biodistribution in Kunming mouse brain at 1 uCi, iv after 15 mins by gamma counting; format: ADME, organism-based; details: in vivo, 0.25 h; in short: as §1
Spleen [33] = test: Biodistribution in Kunming mouse spleen at 1 uCi, iv after 15 mins by gamma counting; format: ADME, organism-based; details: in vivo, 0.25 h; in short: as §1
Lung [34] = test: Biodistribution in Kunming mouse lung at 1 uCi, iv after 30 mins by gamma counting; format: ADME, organism-based; details: in vivo, 0.5 h; in short: as §1
Muscle tissue [35] = test: Biodistribution in Kunming mouse muscle at 1 uCi, iv after 120 mins by gamma counting; format: ADME, organism-based; details: in vivo, 2 h; in short: as §1
Spleen [36] = test: Biodistribution in Kunming mouse spleen at 1 uCi, iv after 2 mins by gamma counting; format: ADME, organism-based; details: in vivo; in short: as §1
Stomach [37] = test: Biodistribution in Kunming mouse stomach assessed per organ at 1 uCi, iv after 30 mins by gamma counting; format: ADME, organism-based; details: in vivo, 0.5 h; in short: as §1
Liver [38] = test: Biodistribution in Kunming mouse liver at 1 uCi, iv after 60 mins by gamma counting; format: ADME, organism-based; details: in vivo, 1 h; in short: as §1
Spleen [39] = test: Biodistribution in Kunming mouse spleen at 1 uCi, iv after 30 mins by gamma counting; format: ADME, organism-based; details: in vivo, 0.5 h; in short: as §1
Heart [40] = test: Biodistribution in Kunming mouse heart at 1 uCi, iv after 60 mins by gamma counting; format: ADME, organism-based; details: in vivo, 1 h; in short: as §1
[41] = Octanol-phosphate buffer partition coefficient, log D of the compound at pH 7.4; format: physicochemical
In short: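 Radiotracer added to premixed n-octanol (3 g) and PBS (0.05 M, pH 7.4; 3 g), and partitioned between the two phases.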

Lung [42] = test: Biodistribution in Kunming mouse lung at 1 uCi, iv after 15 mins by gamma counting; format: ADME, organism-based; details: in vivo, 0.25 h; in short: as §1
Stomach [43] = test: Biodistribution in Kunming mouse stomach assessed per organ at 1 uCi, iv after 2 mins by gamma counting; format: ADME, organism-based; details: in vivo; in short: as §1
Blood [44] = test: Biodistribution in Kunming mouse blood at 1 uCi, iv after 2 mins by gamma counting; format: ADME, organism-based; details: in vivo; in short: as §1
Kidney [45] = test: Biodistribution in Kunming mouse kidney at 1 uCi, iv after 15 mins by gamma counting; format: ADME, organism-based; details: in vivo, 0.25 h; in short: as §1
Lung [46] = test: Biodistribution in Kunming mouse lung at 1 uCi, iv after 120 mins by gamma counting; format: ADME, organism-based; details: in vivo, 2 h; in short: as §1

- Drug uptake (Stomach [1]): 4.28 %ID
- Drug uptake (Kidney [2]): 4.69 % ID/g
- Drug uptake (Blood [3]): 1.16 % ID/g
- Drug uptake (Muscle tissue [4]): 0.97 % ID/g
- Drug uptake (Kidney [5]): 6.35 % ID/g
- Drug uptake (Heart [6]): 3.37 % ID/g
- Drug uptake (Brain [7]): 0.47 % ID/g
- Drug uptake (Blood [8]): 1.29 % ID/g
- Drug uptake (Lung [9]): 20.89 % ID/g
- Drug uptake (Spleen [10]): 14.58 % ID/g
- Drug uptake (Brain [11]): 0.55 % ID/g
- Drug uptake (Heart [12]): 3.39 % ID/g
- Drug uptake (Blood [13]): 1.38 % ID/g
- Drug uptake (Liver [14]): 47.12 % ID/g
- Drug uptake (Spleen [15]): 21.98 % ID/g
- Drug uptake (Liver [16]): 40.18 % ID/g
- Drug uptake (Liver [17]): 42.17 % ID/g
- Drug uptake (Heart [18]): 3.35 % ID/g
- Drug uptake (Muscle tissue [19]): 0.93 % ID/g
- Drug uptake (Blood [20]): 1.76 % ID/g
- Drug uptake (Brain [21]): 2.11 % ID/g
- Drug uptake (Stomach [22]): 3.36 %ID
- Drug uptake (Heart [23]): 5.53 % ID/g
- Drug uptake (Liver [24]): 45.74 % ID/g
- Drug uptake (Kidney [25]): 4.56 % ID/g
- Drug uptake (Brain [26]): 0.41 % ID/g
- Drug uptake (Stomach [27]): 1.48 %ID
- Drug uptake (Muscle tissue [28]): 1.25 % ID/g
- Drug uptake (Muscle tissue [29]): 0.85 % ID/g
- Drug uptake (Kidney [30]): 4.91 % ID/g
- Drug uptake (Lung [31]): 12.99 % ID/g
- Drug uptake (Brain [32]): 0.42 % ID/g
- Drug uptake (Spleen [33]): 12.61 % ID/g
- Drug uptake (Lung [34]): 15.69 % ID/g
- Drug uptake (Muscle tissue [35]): 0.76 % ID/g
- Drug uptake (Spleen [36]): 11.46 % ID/g
- Drug uptake (Stomach [37]): 3.25 %ID
- Drug uptake (Liver [38]): 47.7 % ID/g
- Drug uptake (Spleen [39]): 14.82 % ID/g
- Drug uptake (Heart [40]): 2.09 % ID/g
- logD [41]: 3.31
- Drug uptake (Lung [42]): 18.99 % ID/g
- Drug uptake (Stomach [43]): 0.61 %ID
- Drug uptake (Blood [44]): 12.1 % ID/g
- Drug uptake (Kidney [45]): 4.37 % ID/g
- Drug uptake (Lung [46]): 6.29 % ID/g
Compound: [125I]c1ccc(/C=C/c2ccc(-c3cccs3)s2)cc1
